Source: PMC11078286 (Therapeutic Drug Monitoring, 2024)

How the values were obtained:
Autosampler [1] = format: in vitro ADME, human; conditions: DBS, n = 6
How it was run: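 DBS QC samples were made by filling hemaPEN capillaries from a blood drop onto precut disks and drying 1 hour at RT. Each spot (2.74 μL) was extracted in 350 µL ACN plus I.S. (30 ng/mL), vortexed, centrifuged at 15,000g, then shaken 1 hour at RT. Processed extracts were held in the autosampler at 4°C for 24 hours. Six replicates were read by UHPLC-MS/MS in positive MRM mode, with relative error taken against nominal.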

Freeze–thaw stability [2] = format: in vitro ADME, human; conditions: plasma, 3 F/T cycles, n = 6
Long-term stability [3] = format: in vitro ADME, human; conditions: plasma, Long-term (−80 degrees) for 30 d, n = 6
How it was run: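 QC samples were stored at −80°C for 30 days before analysis. Plasma (20 µL) with I.S. (30 ng/mL) was precipitated with 150 µL water and 650 µL ACN, vortexed 5 min and centrifuged at 15,000g for 10 min. A hemaPEN DBS spot was extracted in 350 µL ACN with I.S. and centrifuged at 15,000g for 5 min. There were six replicates, 1 µL was injected for UHPLC-MS/MS MRM, and relative error was calculated versus nominal.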

[4] = Bland–Altman comparison of plasma and hemaPEN DBS concentrations; format: in vivo, human; conditions: 15 patients with NSCLC
How it was run: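 Paired trough samples came from each patient: a finger-prick hemaPEN DBS, and venous EDTA blood drawn within 10 min that was spun at 2000g for 10 min, with plasma stored at −80°C. Both matrices were quantified by UHPLC-MS/MS, with AZ7550 calibrated using the labelled [¹³C²H₃] standard. Plasma and DBS values were compared by Bland–Altman analysis, with limits of agreement at ±1.96 SD of the mean difference.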

[5] = ref Rood et al, 30; cited from earlier work
Autosampler [6] = format: in vitro ADME, human; conditions: plasma, n = 6
Freeze–thaw stability [7] = format: in vitro ADME, human; conditions: DBS, 3 F/T cycles, n = 6
How it was run: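 QC samples were kept 8 hours at RT, then put through 3 freeze–thaw cycles: thaw 2 hours at RT, refreeze at −80°C for at least 12 hours. Plasma (20 µL) with I.S. was protein-precipitated with water/ACN and centrifuged 15,000g for 10 min. A DBS spot was extracted in ACN with I.S. and centrifuged 15,000g for 5 min. Six replicates were run on UHPLC-MS/MS, with relative error versus nominal.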

CYP3A4 = conditions: preclinical data; cited from earlier work
Long-term stability [8] = format: in vitro ADME, human; conditions: DBS, Long-term (−80 degrees) for 30 d, n = 6
EGFR/T790M = conditions: cited from earlier work

## C=CC(=O)Nc1cc(Nc2nccc(-c3cn(C)c4ccccc34)n2)c(OC)cc1N(C)CCN(C)C [Osimertinib]
Autosampler [1]; nominal 1 ng/mL (LLOQ)
  Mean (measured concentration, stability): 1.07
  RE (stability): 7.15%
Autosampler [1]; nominal 3 ng/mL (LQC)
  Mean (measured concentration, stability): 2.96
  RE (stability): −1.11%
Autosampler [1]; nominal 30 ng/mL (MQC)
  Mean (measured concentration, stability): 29.31
  RE (stability): −2.7%
Autosampler [1]; nominal 270 ng/mL (HQC)
  Mean (measured concentration, stability): 271.88
  RE (stability): 0.69%
Freeze–thaw stability [2]; nominal 1 ng/mL (LLOQ)
  Mean (measured concentration, stability): 1.14
  RE (stability): 10.47%
Freeze–thaw stability [2]; nominal 3 ng/mL (LQC)
  Mean (measured concentration, stability): 3.02
  RE (stability): 0.07%
Freeze–thaw stability [2]; nominal 30 ng/mL (MQC)
  Mean (measured concentration, stability): 28.84
  RE (stability): −3.85%
Freeze–thaw stability [2]; nominal 270 ng/mL (HQC)
  Mean (measured concentration, stability): 269.25
  RE (stability): −0.27%
Long-term stability [3]; nominal 1 ng/mL (LLOQ)
  Mean (measured concentration, stability): 1.15
  RE (stability): 15.47%
Long-term stability [3]; nominal 3 ng/mL (LQC)
  Mean (measured concentration, stability): 2.91
  RE (stability): −2.7%
Long-term stability [3]; nominal 30 ng/mL (MQC)
  Mean (measured concentration, stability): 29.39
  RE (stability): −2.02%
Long-term stability [3]; nominal 270 ng/mL (HQC)
  Mean (measured concentration, stability): 270.31
  RE (stability): 0.11%
[4]
  Mean concentration difference between plasma and hemaPEN DBS (Bland–Altman): 0.4%
[5]
  Degradation at RT: rapid degradation
Autosampler [6]; nominal 1 ng/mL (LLOQ)
  Mean (measured concentration, stability): 1.04
  RE (stability): 7.21%
Autosampler [6]; nominal 3 ng/mL (LQC)
  Mean (measured concentration, stability): 2.96
  RE (stability): −1.01%
Autosampler [6]; nominal 30 ng/mL (MQC)
  Mean (measured concentration, stability): 29.32
  RE (stability): −2.3%
Autosampler [6]; nominal 270 ng/mL (HQC)
  Mean (measured concentration, stability): 279.56
  RE (stability): 0.58%
Freeze–thaw stability [7]; nominal 1 ng/mL (LLOQ)
  Mean (measured concentration, stability): 1.06
  RE (stability): 8.95%
Freeze–thaw stability [7]; nominal 3 ng/mL (LQC)
  Mean (measured concentration, stability): 3.01
  RE (stability): −0.43%
Freeze–thaw stability [7]; nominal 30 ng/mL (MQC)
  Mean (measured concentration, stability): 29.34
  RE (stability): −2.24%
Freeze–thaw stability [7]; nominal 270 ng/mL (HQC)
  Mean (measured concentration, stability): 271.92
  RE (stability): 0.24%
CYP3A4
  Metabolizing enzyme: principally metabolized by cytochrome P450 (CYP3A4)
Long-term stability [8]; nominal 1 ng/mL (LLOQ)
  Mean (measured concentration, stability): 1.1
  RE (stability): 10.68%
Long-term stability [8]; nominal 3 ng/mL (LQC)
  Mean (measured concentration, stability): 2.91
  RE (stability): 0.14%
Long-term stability [8]; nominal 30 ng/mL (MQC)
  Mean (measured concentration, stability): 30.08
  RE (stability): −2.18%
Long-term stability [8]; nominal 270 ng/mL (HQC)
  Mean (measured concentration, stability): 269.97
  RE (stability): 0.71%
EGFR/T790M
  Greater potency toward mutated EGFR/T790M than wild-type EGFR: 200 ×
